Calls of active or inactive are those of the source. No cut-off for these calls is given here.
How the values were obtained:
[1] = tested on: SU-DHL-5; test: Antiproliferative activity against human SU-DHL-5 cells assessed as cell viability at 10 uM by CellTiter-Glo luminescent cell viability assay (reference value: 100%); type: functional; conditions: read-out: Activity
[2] = tested on: MOLT-4; test: Antiproliferative activity against human MOLT-4 cells assessed as cell viability at 20 uM by CellTiter-Glo luminescent cell viability assay (reference value: 100%); type: functional; conditions: read-out: Activity
[3] = target: T1, Phosphatidylinositol 4,5-bisphosphate 3-kinase catalytic subunit delta isoform (Homo sapiens) (UniProt O00329); test: Inhibition of PI3Kdelta in human SU-DHL-5 cells assessed as inhibition of AKT phosphorylation at Ser473 residue at 1 to 5 uM measured after 3 hrs by western blot assay; type: cell-based; conditions: dose 1-5 µM
T1 sequence (whole entry): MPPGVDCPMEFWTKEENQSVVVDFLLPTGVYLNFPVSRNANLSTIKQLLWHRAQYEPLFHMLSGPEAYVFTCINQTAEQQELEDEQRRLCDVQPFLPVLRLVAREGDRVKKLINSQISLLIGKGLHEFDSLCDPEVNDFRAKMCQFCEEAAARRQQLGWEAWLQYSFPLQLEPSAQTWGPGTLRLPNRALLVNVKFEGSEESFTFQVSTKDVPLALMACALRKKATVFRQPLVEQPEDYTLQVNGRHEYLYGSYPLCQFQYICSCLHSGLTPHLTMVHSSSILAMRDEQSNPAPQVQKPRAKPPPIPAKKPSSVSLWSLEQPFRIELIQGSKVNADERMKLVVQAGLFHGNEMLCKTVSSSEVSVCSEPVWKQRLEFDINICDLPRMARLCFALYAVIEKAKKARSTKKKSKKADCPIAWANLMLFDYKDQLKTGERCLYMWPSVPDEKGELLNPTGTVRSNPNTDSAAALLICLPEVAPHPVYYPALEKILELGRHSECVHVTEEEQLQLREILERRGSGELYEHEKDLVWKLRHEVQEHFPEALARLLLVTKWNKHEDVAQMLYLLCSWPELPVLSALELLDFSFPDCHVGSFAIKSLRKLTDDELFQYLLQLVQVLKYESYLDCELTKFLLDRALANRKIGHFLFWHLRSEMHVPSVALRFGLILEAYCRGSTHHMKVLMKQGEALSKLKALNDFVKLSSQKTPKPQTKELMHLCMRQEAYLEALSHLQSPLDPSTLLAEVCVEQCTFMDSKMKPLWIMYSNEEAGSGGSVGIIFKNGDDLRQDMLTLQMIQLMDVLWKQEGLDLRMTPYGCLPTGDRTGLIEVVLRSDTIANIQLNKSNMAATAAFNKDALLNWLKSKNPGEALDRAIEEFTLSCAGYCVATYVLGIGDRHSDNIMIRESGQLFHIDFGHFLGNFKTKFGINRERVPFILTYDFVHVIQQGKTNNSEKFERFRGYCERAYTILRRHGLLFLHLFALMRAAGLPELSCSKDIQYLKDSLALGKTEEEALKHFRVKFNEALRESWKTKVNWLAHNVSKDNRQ
Summary of the method: (§1)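 Treatment lasted 3 h: SUDHL-5 at 1 μM, MOLT-4 at 5 μM. Cells washed twice in cold PBS and lysed. Proteins resolved on 10–12% SDS-PAGE and blotted to PVDF. Probed for p-AKT S473, p-AKT T308, p-S6 and p-4E-BP1, with β-actin as loading control.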

[4] = target: T1, Phosphatidylinositol 4,5-bisphosphate 3-kinase catalytic subunit delta isoform (Homo sapiens); test: Inhibition of PI3Kdelta in human MOLT-4 cells assessed as inhibition of AKT phosphorylation at Ser473 residue at 1 to 5 uM measured after 3 hrs by western blot assay; type: cell-based; conditions: dose 1-5 µM; summary of the method: as §1
[5] = target: T1, Phosphatidylinositol 4,5-bisphosphate 3-kinase catalytic subunit delta isoform (Homo sapiens); test: Inhibition of PI3Kdelta in human SU-DHL-5 cells assessed as inhibition of 4EBP1 phosphorylation at 1 to 5 uM measured after 3 hrs by western blot assay; type: cell-based; conditions: dose 1-5 µM; summary of the method: as §1
[6] = tested on: SU-DHL10; test: Induction of apoptosis in human SU-DHL-10 cells assessed as early apoptotic cells at 20 uM measured after 24 hrs by AnnexinV-FITC/PI staining based flowcytometry method (reference value: 6.32%); type: functional
Summary of the method: (§2)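 Cells exposed to 20 μM compound for 24 h, washed with cold PBS, and stained with Annexin V-FITC and propidium iodide for 15 min at room temperature. Viable, early apoptotic, late apoptotic and necrotic populations quantified by flow cytometry.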

[7] = tested on: SU-DHL10; test: Induction of apoptosis in human SU-DHL-10 cells assessed as late apoptotic cells at 20 uM measured after 24 hrs by AnnexinV-FITC/PI staining based flowcytometry method (reference value: 3.48%); type: functional; summary of the method: as §2
[8] = tested on: SU-DHL10; test: Induction of apoptosis in human SU-DHL-10 cells assessed as necrotic cells at 20 uM measured after 24 hrs by AnnexinV-FITC/PI staining based flowcytometry method (reference value: 0.2%); type: functional; summary of the method: as §2
[9] = tested on: MOLT-4; test: Induction of apoptosis in human MOLT-4 cells assessed as late apoptotic cells at 20 uM measured after 24 hrs by AnnexinV-FITC/PI staining based flowcytometry method (reference value: 2.17%); type: functional; summary of the method: as §2
[10] = tested on: MOLT-4; test: Induction of apoptosis in human MOLT-4 cells assessed as necrotic cells at 20 uM measured after 24 hrs by AnnexinV-FITC/PI staining based flowcytometry method (reference value: 0.51%); type: functional; summary of the method: as §2
[11] = tested on: MOLT-4; test: Antitumour activity against human MOLT-4 cells xenografted in Balb/c nude mouse assessed as inhibition of tumour growth at 10 mg/kg, po administered via gavage qd for 57 days; type: functional; conditions: MOLT-4, po, 1368 h, time 57 day, read-out: TGI
Summary of the method: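 MOLT-4 cells (2×10^6 in 0.1 mL D-PBS) implanted subcutaneously on the back of BALB/c-nude mice. Once tumours grew, mice were dosed daily by oral gavage at 10 mg/kg for 57 consecutive days. Tumours measured by caliper, with volume = ½ × […]. Body weight was tracked over the same period.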

[12] = AUC (last) in Sprague-Dawley rat at 3 mg/kg, po measured for 24 hrs by LC-MS/MS analysis; type: ADME, organism-based; set-up: route oral, time 24 hrs, dose 3 mg/kg; conditions: in vivo
Summary of the method: (§3)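 Sprague-Dawley rats dosed orally at 1 or 3 mg/kg, three animals per group. Blood sampled at 0.25, 0.5, 1, 2, 4, 8 and 24 h post-dose. Plasma separated by centrifugation, extracted and quantified by LC-MS/MS. PK parameters (Cmax, AUClast, Tmax, t1/2) derived by non-compartmental software.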

[13] = Tmax in Sprague-Dawley rat at 3 mg/kg, po measured for 24 hrs by LC-MS/MS analysis; type: ADME, organism-based; conditions: in vivo; summary of the method: as §3
[14] = Half life in Sprague-Dawley rat at 3 mg/kg, po measured for 24 hrs by LC-MS/MS analysis; type: ADME, organism-based; conditions: in vivo; summary of the method: as §3
[15] = Cytotoxicity against human MRC5 cells assessed as inhibition of cell viability at 20 uM measured after 48 hrs by MTT assay; type: cell-based; conditions: read-out: INH
Summary of the method: (§4)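 MTT assay in MRC-5 cells seeded at 2×10^6 cells/mL. Compound given in 1% FBS EMEM for 48 h at 37 °C in CO2. MTT solution then added for 3 h at 37 °C. Medium removed and formazan dissolved in DMSO.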

[16] = tested on: MRC5; test: Cytotoxicity against human MRC5 cells assessed as inhibition of cell viability measured after 48 hrs by MTT assay; type: cell-based; conditions: MRC5, 48 h; summary of the method: as §4
[17] = target: T1, Phosphatidylinositol 4,5-bisphosphate 3-kinase catalytic subunit delta isoform (Homo sapiens); test: Inhibition of PI3Kdelta in human MOLT-4 cells assessed as inhibition of AKT phosphorylation at Thr308 residue at 1 to 5 uM measured after 3 hrs by western blot assay; type: cell-based; conditions: dose 1-5 µM; summary of the method: as §1

## O=c1c2c(F)cccc2nc([C@@H](Nc2ncnc3nc[nH]c23)C2CC2)n1-c1ccccc1
[1]
  viability at 10 µM: 34.8%
[2]
  viability at 20 µM: 63.1%
[3]
  inhibition: Active
[4]
  inhibition: Active
[5]
  inhibition: Active
[6]
  Activity: 54.3%
[7]
  Activity: 24.2%
[8]
  Activity: 1.77%
[9]
  Activity: 30.3%
[10]
  Activity: 2.47%
[11]
  inhibition in vivo at 10 mg/kg/day: 55.1%
[12]
  AUC(0-t) at 24 h: 255 ng·h/mL
[13]
  Tmax: 1 h
[14]
  half-life: 7.7 h
[15]
  cytotoxicity at 48 h, 20 µM: 3.93%
[16]
  IC50: > 100 µM
[17]
  inhibition: Active

## Cc1cccc2nc([C@@H](Nc3ncnc4nc[nH]c34)C3CC3)n(-c3ccccc3)c(=O)c12
[1]
  viability at 10 µM: 20.2%
[2]
  viability at 20 µM: 14.6%
[3]
  inhibition: Active
[4]
  inhibition: Active
[5]
  inhibition: Active
[6]
  Activity: 34.9%
[7]
  Activity: 45.9%
[8]
  Activity: 4.16%
[9]
  Activity: 42.3%
[10]
  Activity: 3.3%
[11]
  inhibition in vivo at 10 mg/kg/day: 56.7%
[12]
  AUC(0-t) at 24 h: 37.2 ng·h/mL
[13]
  Tmax: 0.5 h
[14]
  half-life: 8.3 h
[15]
  cytotoxicity at 48 h, 20 µM: 23.1%
[16]
  IC50: 49.1 µM
[17]
  inhibition: Active
